This is an account of results in PubChem BioAssay AID588825 (Broad Institute, 2011).

A short description of assay [1]: SR-BI-independent HDL uptake inhibition, parental line – CHO ldlA7 parental cells, fluorescence, dry powder, counter-screen for SR-BI HDL uptake inhibitor project, dose response (AID 588825). The settings on record: CHO ldlA7 parental cells, DiI-HDL uptake fluorescence, 3 h. The method in brief:
(§1)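 Material: Parental CHO ldlA7 cells lacking LDL receptor, no mSR-BI overexpression | Medium: HEPES-buffered Ham's F12 containing fatty-acid-free BSA | Also added: DiI-labelled HDL at 10 µg/mL final | Dosing: Compounds delivered into wells by pin transfer | Incubation: 3 h exposure at 37 °C | Detection: Bottom-read fluorescence, 550 nm ex, 595 nm em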
On the technique in general: Counterscreens check selectivity or assay interference.

The test system of assay [2] is CHO ldlA7 parental cells, DiI-HDL uptake fluorescence, 3 h. Described as above. The method in brief:
as §1

The source made the active and inactive calls.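 Rule for the calls: active = signal drop whose fitted AC50 is at most twice the top valid dose for that sample; inconclusive = flat fit with a moderate drop, or a poor fit; inactive = the rest.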

Turning to `CCC(=O)N1CCc2cc(-c3csc(NC(=O)c4ccc(F)c(OC)c4)n3)ccc21`, in assay [1] (at 35 µM (top of the series)), the activity change, negative = inhibition was 7.73% (inactive).
Consider `CC1CCC/C=C/C2CC(O)CC2C(O)/C=C\C(=O)O1` (configuration not stated), for which, in assay [1] (at 35 µM (top of the series)), the activity change, negative = inhibition is -6.83% (inactive).
Consider `Cc1ccc2oc(-c3cccc(NC(=O)c4cc(-n5cnnc5)ccc4Cl)c3)nc2c1`, for which the activity change, negative = inhibition in assay [1] (at 35 µM (top of the series)) was -1.07% (inactive).
As for `CCNC(=O)N1CCc2cc(-c3csc(NC(=O)c4cc(OC)cc(OC)c4)n3)ccc21`, in assay [1] (at 35 µM (top of the series)), the activity change, negative = inhibition was -0.713% (inactive).
In the case of `COc1cc(OC)cc(C(=O)Nc2nc(-c3ccc4c(c3)CCN4C(=O)OC(C)(C)C)cs2)c1`, in assay [1] (at 35 µM (top of the series)), the activity change, negative = inhibition is 1.78% (inactive).
On the same count and under the same terms, then `C[C@@H]1CN([C@H](C)CO)C(=O)c2cc(NC(=O)Cc3cn(C)c4ccccc34)ccc2O[C@H]1CN(C)S(=O)(=O)c1ccc(Cl)cc1`, with 5.56% (inactive).
Still for that read-out and setting: with `CCC(=O)N1CC(C)(C)c2cc(-c3csc(NC(=O)c4cc(OC)cc(OC)c4)n3)ccc21` the figure was -2.41% (inactive); with `CC(=O)N1CCc2cc(-c3nc(NC(=O)c4cccc(OC(F)(F)F)c4)sc3C)ccc21`, 0.208% (inactive).
Turning to `COc1c(NC(=O)C(=O)c2ccc(OCCN3CCOCC3)c3ccccc23)cc(C(C)(C)C)cc1NS(C)(=O)=O`, in assay [1] (at 35 µM (top of the series)), the activity change, negative = inhibition is 8% (inactive).
As for `CC(C)(Sc1cc(C(C)(C)C)c(O)c(C(C)(C)C)c1)Sc1cc(C(C)(C)C)c(O)c(C(C)(C)C)c1`, the activity change, negative = inhibition in assay [1] (at 35 µM (top of the series)) was -1.71% (inactive).
Take `C[C@H](C(=O)NC1CCCC1)N(C(=O)Cn1nnc(-c2ccc3c(c2)OCO3)n1)C1CCCCC1`: in assay [1] (at 35 µM (top of the series)), the activity change, negative = inhibition is 0.283% (inactive).
The AC50 is the concentration giving half of the maximal activity seen. Turning to `CCCCCCC1CCC/C1=N\NC(N)=S` (configuration not stated), the AC50 in assay [2] is > 70 µM (inactive).
Take `COCC(=O)N1CCc2cc(-c3csc(NC(=O)c4cc(OC)cc(OC)c4)n3)ccc21`: the activity change, negative = inhibition in assay [1] (at 35 µM (top of the series)) is 1.62% (inactive).
Still for that read-out and setting: then `COc1ccc(-c2cc(CC(=O)N(C3CCCCC3)C(C)C(=O)NC3CCCC3)no2)cc1OC` (configuration not stated), with 3.44% (inactive); and `CCC(=O)N1CCc2cc(-c3csc(NC(=O)c4cccc(OC)c4)n3)ccc21`, with 14.2% (inactive).
On to `COc1cc(OC)cc(C(=O)Nc2nc(-c3ccc4c(c3)CCN4C(=O)CN(C)C)cs2)c1`, for which the activity change, negative = inhibition in assay [1] (at 35 µM (top of the series)) is 3.12% (inactive).
Take `C[C@@H]1CN([C@@H](C)CO)C(=O)Cc2cc(NC(=O)Nc3ccc(C(F)(F)F)cc3)ccc2O[C@@H]1CN(C)S(=O)(=O)c1ccc(Cl)cc1`: the activity change, negative = inhibition in assay [1] (at 30 µM (top of the series)) is 19.1% (inactive).
